# Measurements as given in ChEMBL document CHEMBL4184148 (Bioorg Med Chem Lett, 2017).
# Legend:
# [1] = system: Tyrosine-protein kinase ABL1 (Homo sapiens), P00519 [F317I]; experiment: Binding affinity to human phosphorylated ABL1 F317I mutant (S229 to K512 residues) expressed in HEK293 cells at 1 uM by Kinomescan method relative to control; type: cell-based
# [2] = system: Tyrosine-protein kinase ABL1 (Homo sapiens), P00519 [Y253F]; experiment: Binding affinity to human phosphorylated ABL1 Y253F mutant (S229 to K512 residues) expressed in HEK293 cells at 1 uM by Kinomescan method relative to control; type: cell-based
# [3] = molecular target: 5'-AMP-activated protein kinase catalytic subunit alpha-1 (Homo sapiens) (UniProt Q13131); experiment: Binding affinity to wild-type human partial length AMPK alpha1 (M1 to E306 residues) expressed in Escherichia coli BL21 at 1 uM by Kinomescan method relative to control
# In short: (§1)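 Kinome-wide competition binding panel run by an outside provider, with each compound tested at a single concentration. Activity is read against the kinase panel.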
# [4] = molecular target: Calcium/calmodulin-dependent protein kinase type II subunit delta (Homo sapiens) (UniProt Q13557); experiment: Binding affinity to wild-type human partial length CAMK2D (M1 to E329 residues) expressed in Escherichia coli BL21 at 1 uM by Kinomescan method relative to control
# [5] = molecular target: Peripheral plasma membrane protein CASK (Homo sapiens) (UniProt O14936); experiment: Binding affinity to wild-type human partial length CASK (M1 to H315 residues) expressed in HEK293 cells at 1 uM by Kinomescan method relative to control; type: cell-based
# [6] = molecular target: Casein kinase II subunit alpha' (Homo sapiens) (UniProt P19784); experiment: Binding affinity to wild-type human full length CSNK2A2 (M1 to R350 residues) expressed in HEK293 cells at 1 uM by Kinomescan method relative to control; type: cell-based
# In short: (§2)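 Run as one kinome-wide competition binding panel with each compound at a single fixed concentration. Results were plotted as a kinome-wide selectivity map.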
# [7] = molecular target: Discoidin domain-containing receptor 2 (Homo sapiens) (UniProt Q16832); experiment: Binding affinity to wild-type human partial length DDR2 (V555 to E855 residues) expressed in HEK293 cells at 1 uM by Kinomescan method relative to control; type: cell-based
# [8] = molecular target: Myotonin-protein kinase (Homo sapiens) (UniProt Q09013); experiment: Binding affinity to wild-type human partial length DMPK (V47 to V415 residues) expressed in Escherichia coli BL21 at 1 uM by Kinomescan method relative to control
# [9] = system: Epidermal growth factor receptor (Homo sapiens), P00533 [T790M]; experiment: Binding affinity to human partial length EGFR T790M mutant (R669 to G1022 residues) expressed in HEK293 cells at 1 uM by Kinomescan method relative to control; type: cell-based
# [10] = molecular target: Mitogen-activated protein kinase 6 (Homo sapiens) (UniProt Q16659); experiment: Binding affinity to wild-type human partial length ERK3 (M1 to P413 residues) expressed in Escherichia coli BL21 at 1 uM by Kinomescan method relative to control
# [11] = molecular target: Receptor-type tyrosine-protein kinase FLT3 (Homo sapiens) (UniProt P36888); experiment: Binding affinity to wild-type human partial length autoinhibited FLT3 (H564 to Y969 residues) expressed in HEK293 cells at 1 uM by Kinomescan method relative to control; type: cell-based; design: scale not given: the % may be the effect or the level left
# [12] = molecular target: Vascular endothelial growth factor receptor 3 (Homo sapiens) (UniProt P35916); experiment: Binding affinity to wild-type human partial length FLT4 (E821 to E1196 residues) expressed in Escherichia coli BL21 at 1 uM by Kinomescan method relative to control
# [13] = molecular target: G protein-coupled receptor kinase 4 (Homo sapiens) (UniProt P32298); experiment: Binding affinity to wild-type human full length GRK4 (M1 to C578 residues) expressed in Escherichia coli BL21 at 1 uM by Kinomescan method relative to control; in short: as §2
# [14] = molecular target: Mitogen-activated protein kinase kinase kinase kinase 1 (Homo sapiens) (UniProt Q92918); experiment: Binding affinity to wild-type human full length HPK1 (M1 to R799 residues) expressed in Escherichia coli BL21 at 1 uM by Kinomescan method relative to control; in short: as §2
# [15] = molecular target: Tyrosine-protein kinase JAK1 (Homo sapiens) (UniProt P23458); experiment: Binding affinity to wild-type human partial length JAK1 JH1 catalytic domain (V856 to K1154 residues) expressed in Escherichia coli BL21 at 1 uM by Kinomescan method relative to control
# [16] = molecular target: Mitogen-activated protein kinase kinase kinase kinase 3 (Homo sapiens) (UniProt Q8IVH8); experiment: Binding affinity to wild-type human partial length MAP4K3 (M1 to D301 residues) expressed in Escherichia coli BL21 at 1 uM by Kinomescan method relative to control
# [17] = molecular target: Dual specificity mitogen-activated protein kinase kinase 6 (Homo sapiens) (UniProt P52564); experiment: Binding affinity to wild-type human partial length MEK6 (K36 to D334 residues) expressed in Escherichia coli BL21 at 1 uM by Kinomescan method relative to control
# [18] = molecular target: Cyclin-dependent kinase 15 (Homo sapiens) (UniProt Q96Q40); experiment: Binding affinity to wild-type human full length PFTAIRE2 (M1 to W384 residues) expressed in Escherichia coli BL21 at 1 uM by Kinomescan method relative to control; in short: as §1
# [19] = system: Phosphatidylinositol 4,5-bisphosphate 3-kinase catalytic subunit alpha isoform (Homo sapiens), P42336 [H1047Y]; experiment: Binding affinity to human partial length PIK3CA H1047Y mutant (R108 to N1068 residues) expressed in HEK293 cells at 1 uM by Kinomescan method relative to control; type: cell-based
# [20] = molecular target: Protein kinase C iota type (Homo sapiens) (UniProt P41743); experiment: Binding affinity to wild-type human partial length PRKCI (H215 to V587 residues) expressed in HEK293 cells at 1 uM by Kinomescan method relative to control; type: cell-based
# [21] = molecular target: Serine/threonine-protein kinase Sgk1 (Homo sapiens) (UniProt O00141); experiment: Binding affinity to wild-type human partial length SGK (I60 to L431 residues) expressed in HEK293 cells at 1 uM by Kinomescan method relative to control; type: cell-based
# [22] = molecular target: SNF-related serine/threonine-protein kinase (Homo sapiens) (UniProt Q9NRH2); experiment: Binding affinity to wild-type human partial length SNRK (M1 to E339 residues) expressed in HEK293 cells at 1 uM by Kinomescan method relative to control; type: cell-based
# [23] = molecular target: Non-receptor tyrosine-protein kinase TYK2 (Homo sapiens) (UniProt P29597); experiment: Binding affinity to wild-type human partial length TYK2 JH1 catalytic domain (V877 to C1187 residues) expressed in HEK293 cells at 1 uM by Kinomescan method relative to control; type: cell-based
# [24] = molecular target: Wee1-like protein kinase (Homo sapiens) (UniProt P30291); experiment: Binding affinity to wild-type human partial length WEE1 (M291 to K575 residues) expressed in Escherichia coli BL21 at 1 uM by Kinomescan method relative to control
# [25] = molecular target: Serine/threonine-protein kinase WNK3 (Homo sapiens) (UniProt Q9BYP7); experiment: Binding affinity to wild-type human partial length WNK3 (M1 to D434 residues) expressed in HEK293 cells at 1 uM by Kinomescan method relative to control; type: cell-based
Compound,Activity [1] [%],Activity [2] [%],Activity [3] [%],Activity [4] [%],Activity [5] [%],Activity [6] [%],Activity [7] [%],Activity [8] [%],Activity [9] [%],Activity [10] [%],Activity [11] [%],Activity [12] [%],Activity [13] [%],Activity [14] [%],Activity [15] [%],Activity [16] [%],Activity [17] [%],Activity [18] [%],Activity [19] [%],Activity [20] [%],also measured
C=CC(=O)Nc1ccc(C(=O)Nc2ccc(Nc3ncc4c(n3)N(C)c3ccc(C)cc3C(=O)N4C)cc2)cc1,100,100,70,100,97,100,96,96,79,97,84,98,97,100,96,97,100,99,62,87,Activity [21]: 100%; Activity [22]: 100%; Activity [23]: 73%; Activity [24]: 100%; Activity [25]: 100%
CCC(=O)Nc1ccc(C(=O)Nc2ccc(Nc3ncc4c(n3)N(C)c3ccc(C)cc3C(=O)N4C)cc2)cc1,63,3.5,64,99,80,83,89,100,78,81,85,89,100,86,86,79,97,100,72,66,Activity [21]: 79%; Activity [22]: 75%; Activity [23]: 58%; Activity [24]: 100%; Activity [25]: 100%
